From ChEMBL document CHEMBL3046857, “Novel inhibitors of the mitochondrial respiratory chain: oximes and pyrrolines isolated from Penicillium brevicompactum and synthetic analogues” (J Agric Food Chem, 2005)

How the values were obtained:
[1] = target: T1, NADH-ubiquinone oxidoreductase chain 1 (Bos taurus, UniProt P03887); assay: Inhibition of Bos taurus (beef) heart NAD1 assessed as NADH-ubiquinone oxidoreductase activity
Procedure, shortened: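 Complex I specific activity in NADH-activated beef heart submitochondrial particles (6 µg/mL; 50 mM potassium phosphate pH 7.4, 1 mM EDTA, 22 °C). Compound preincubated 5 min on ice. 75 µM NADH with 30 µM decylubiquinone as acceptor, plus 2 µM antimycin and 2 mM KCN to block downstream steps. NADH oxidation rate read at 340 nm; three assays; IC50.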

[2] = target: T1, NADH-ubiquinone oxidoreductase chain 1; assay: Inhibition of Bos taurus (beef) heart NAD1 assessed as NADH oxidase activity
Procedure, shortened: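 Beef heart submitochondrial particles, diluted to 0.5 mg/mL in 250 mM sucrose/10 mM Tris-HCl pH 7.4 and pre-activated with 300 µM NADH; then diluted to 6 µg/mL in 50 mM potassium phosphate pH 7.4, 1 mM EDTA, 22 °C. Compounds (ethanol stocks) preincubated with particles 5 min on ice. Aerobic oxidation of 75 µM NADH followed at 340 nm; three experiments; IC50.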

T1 sequence (P03887 whole entry): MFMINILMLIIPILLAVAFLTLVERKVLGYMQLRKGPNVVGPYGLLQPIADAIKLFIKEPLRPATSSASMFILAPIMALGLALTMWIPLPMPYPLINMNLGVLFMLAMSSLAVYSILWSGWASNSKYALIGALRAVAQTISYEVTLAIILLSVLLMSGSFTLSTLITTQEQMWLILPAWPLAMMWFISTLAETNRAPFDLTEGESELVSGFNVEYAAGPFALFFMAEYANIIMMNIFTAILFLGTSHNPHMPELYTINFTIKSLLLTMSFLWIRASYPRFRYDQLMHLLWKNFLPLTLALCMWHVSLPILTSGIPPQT

## CCCCCCCCC(=O)CC(=O)c1ccc[nH]1
[1]
  IC50: 14.3 µM
[2]; read-out: IC50
  IC50: 8.6 µM

## CC(C(=O)c1ccccc1)C(=O)c1ccc[nH]1 (stereo not drawn)
[2]; read-out: IC50
  IC50: 214 µM

## CCC(=O)C(C)C(=O)c1ccc[nH]1 (stereo not drawn)
[2]
  IC50: Not Active

## CCC(=O)CC(=O)c1ccc[nH]1
[2]
  IC50: Not Active

## CC1=C(C(C)c2cccc(Oc3ccccc3)c2)OC2/C(=N/O)CCN2C1=O (stereo not drawn)
[1]
  IC50: 3.44 µM
[2]; read-out: IC50
  IC50: 0.92 µM

## CCCCCCCC1=C(C)C(=O)N2CC/C(=N\O)C2O1 (stereo not drawn)
[1]
  IC50: 1.52 µM
[2]; read-out: IC50
  IC50: 0.27 µM

## C/C=C/CCCCC1=C(C)C(=O)N2CC/C(=N\O)C2O1 (stereo not drawn)
[2]
  IC50: Not Active

## CC(C(=O)N1C=CCC1)c1cccc(Oc2ccccc2)c1 (stereo not drawn)
[2]; read-out: IC50
  IC50: 6.82 µM

## CCCCCCCC(=O)C(C)C(=O)N1C=CCC1 (stereo not drawn)
[2]; read-out: IC50
  IC50: 4.55 µM

## C/C=C/CCCCC(=O)C(C)C(=O)N1C=CCC1 (stereo not drawn)
[2]
  IC50: Not Active

## CC1=C(C(C)c2cccc(Oc3ccccc3)c2)OC2C(O)CCN2C1=O (single isomer, unassigned; diastereomer 1)
[1]
  IC50: 14.3 µM
[2]; read-out: IC50
  IC50: 5.48 µM

## CC(C(=O)C(C)c1cccc(Oc2ccccc2)c1)C(=O)N1C=CCC1 (single isomer, unassigned; diastereomer 1)
[1]
  IC50: 6.57 µM
[2]; read-out: IC50
  IC50: 3.92 µM

## CC(C(=O)C(C)c1cccc(Oc2ccccc2)c1)C(=O)N1CC[C@H](O)C1 (single isomer, unassigned; diastereomer 1)
[2]; read-out: IC50
  IC50: 41.5 µM

## CC1=C(C(C)c2cccc(Oc3ccccc3)c2)OC2C(O)CCN2C1=O (single isomer, unassigned; diastereomer 2)
[1]
  IC50: 11.9 µM
[2]; read-out: IC50
  IC50: 3.13 µM

## CC(C(=O)C(C)c1cccc(Oc2ccccc2)c1)C(=O)N1C=CCC1 (single isomer, unassigned; diastereomer 2)
[1]
  IC50: 16.4 µM
[2]; read-out: IC50
  IC50: 4.4 µM

## CC(C(=O)C(C)c1cccc(Oc2ccccc2)c1)C(=O)N1CC[C@H](O)C1 (single isomer, unassigned; diastereomer 2)
[2]; read-out: IC50
  IC50: 36.3 µM
